Experimental data taken from paper PMC3406685 (The Journal of Biological Chemistry, 2012).
“Also recorded” adds a separate entry of the source. One block for each compound: values may come before it.

What was measured:
[1] = system: recombinant human α1 I domain; assay: Solid-phase binding assay; details: conclusion from all data together
[2] = system: C2C12-α11^+ cells (human α11β1); assay: Real-time adhesion of C2C12-α11^+ cells; assay type: cell-based, mouse cells expressing human α11β1; details: xCELLigence; 25,000 cells/well, 2 h; GPP10 control
PC12 cells (α1β1) = assay: Real-time PC12 cell adhesion using xCELLigence; assay type: cell-based, rat; details: for PC12 cell adhesion in presence of EDTA: 2 mM EDTA; for PC12 cell adhesion in presence of EDTA / PC12 cell adhesion (cell index), in words: 2 h; for PC12 cell adhesion relative to II-27: Mg^2+, % of the level attained with II-27, four independent experiments; for PC12 cell adhesion (cell index), in words: […] 10^4 cells/well, 2 mM Mg^2+
[3] = system: parental C2C12 cells lacking collagen-binding integrins; assay: Adhesion of parental C2C12 cells; assay type: cell-based, mouse; details: real-time adhesion, GPP10 control
[4] = system: C2C12-α2^+ cells (human α2β1); assay: Real-time adhesion of C2C12-α2^+ cells; assay type: cell-based, mouse cells expressing human α2β1; details: xCELLigence; 25,000 cells/well, 2 h; GPP10 control
[5] = system: recombinant human α2 I domain; assay: SPBA, wild-type α2 I domain to coated peptides; assay type: binding; details: 0.1 μg protein/well, four independent experiments
α1β1 = details: cited from earlier work; for preference of α1β1 and α10β1 among collagens, in words: ref [28], [29]
Rugli cells (α1β1) = assay: Real-time Rugli cell adhesion; assay type: cell-based, rat; details: xCELLigence
α2β1 = details: cited from earlier work; for affinity for the α2 I domain, in words: ref [39], [46]; for affinity for α2β1, in words: ref [37], [38]
[6] = system: α1β1-expressing Rugli cells; details: ref [54]; cited from earlier work
[7] = system: constitutively active E318W α2 I domain; assay: SPBA, constitutively active E318W α2 I domain to coated peptides; assay type: binding; details: 0.1 μg protein/well, four independent experiments
Procedure, shortened: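 GST-tagged I domain (0.1 μg/well) added to triple-helical peptides coated at 10 μg/ml (1 h, 22 °C), blocked 1 h with TBS/50 mg/ml BSA. Binding 1 h at room temperature in TBS/1 mg/ml BSA with 2 mM MgCl₂ or EDTA. Detected with HRP anti-GST (1:10,000, 1 h) and TMB colour. Mean ± S.E. of four independent experiments, each in triplicate.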

[8] = system: constitutively active E317W α1 I domain; assay: SPBA, constitutively active E317W α1 I domain to coated peptides; assay type: binding; details: 0.1 μg protein/well, four independent experiments

- overall α1β1 recognition / selectivity, in words [1]: displays little activity
Compound: GSOGEN

Compound: GDQGVOGEAGAO [II-27-B]
- C2C12-α11^+ cell adhesion, in words [2]: None of these cells showed any specific binding
- PC12 cell adhesion in presence of EDTA (PC12 cells (α1β1); xCELLigence): no adhesion was observed in the presence of EDTA
- PC12 cell adhesion relative to II-27 (PC12 cells (α1β1); xCELLigence): ~40%
- parental C2C12 cell adhesion, in words [3]: None of these cells showed any specific binding
- C2C12-α2^+ cell adhesion, in words [4]: None of these cells showed any specific binding
- adhesion of wild-type α2 I domain, in words [5]: did not bind

Compound: GLOGER
- affinity for the α1 I domain versus α2 I domain, in words (α1β1; ref [37], [38]): relatively higher affinity for the α1 I domain than for the α2 I domain

Compound: CCCCCCCCCCCCCC(=O)O[C@@H]1[C@@H](C)[C@@]2(O)[C@@H](C=C(CO)C[C@]3(O)C(=O)C(C)=C[C@@H]23)[C@@H]2C(C)(C)[C@]12OC(C)=O [PMA, phorbol 12-myristate 13-acetate, reference compound]
- Effect of PMA treatment on Rugli cell adhesion (Rugli cells (α1β1); 1 μM PMA, 30 min): increased both the rate of onset of adhesion and the peak cell index

Compound: GLKGEN
- PC12 cell adhesion (cell index), in words (PC12 cells (α1β1); xCELLigence): only slight activity

Compound: collagen VI: collagen type VI
- preference of α1β1 and α10β1 among collagens, in words (α1β1): preferentially bind collagen types IV and VI over fibrillar collagens

Compound: GKOGDQGVOGEAGAO [II-27-C]
- C2C12-α11^+ cell adhesion, in words [2]: None of these cells showed any specific binding
- PC12 cell adhesion in presence of EDTA (PC12 cells (α1β1); xCELLigence): no adhesion was observed in the presence of EDTA
- PC12 cell adhesion relative to II-27 (PC12 cells (α1β1); xCELLigence): ~40%
- PC12 cell adhesion (cell index), in words (PC12 cells (α1β1); xCELLigence): no greater than to GVOGEA
- parental C2C12 cell adhesion, in words [3]: None of these cells showed any specific binding
- C2C12-α2^+ cell adhesion, in words [4]: None of these cells showed any specific binding
- adhesion of wild-type α2 I domain, in words [5]: did not bind

Compound: GROGER
- PC12 cell adhesion (cell index), in words (PC12 cells (α1β1); xCELLigence): only slight activity
- affinity for the α2 I domain, in words (α2β1): high or moderate affinity motifs for the α2 I domain

Compound: collagen IV: monomeric pepsin-digested human collagen IV (C-5533) [reference compound]
- preference of α1β1 and α10β1 among collagens, in words (α1β1): preferentially bind collagen types IV and VI over fibrillar collagens
- affinity of α1β1 for collagen IV, in words (α1β1; ref [30]): high affinity

Compound: GFPGER
- ligand quality for α1β1-expressing Rugli cells, in words [6]: poor ligand for α1β1-expressing Rugli cells
- PC12 cell adhesion (cell index), in words (PC12 cells (α1β1); xCELLigence): weak binding (lower compared with GFOGER)
- affinity for the α2 I domain, in words (α2β1): high or moderate affinity motifs for the α2 I domain

Compound: GLOGEA
- affinity for the α2 I domain, in words (α2β1): high or moderate affinity motifs for the α2 I domain

Compound: GLSGER
- affinity for α2β1, in words (α2β1): intermediate or low affinity, which increased upon cell activation

Compound: GASGER
- affinity for α2β1, in words (α2β1): intermediate or low affinity, which increased upon cell activation

Compound: GFPGEN
- α1β1 selectivity / α1 I domain affinity, in words (α1β1; expressed within Streptococcus pyogenes collagen-like molecules, ref [40]): selective ligand for α1β1; also recorded: higher affinity for the α1 I domain compared with GFPGER

Compound: GQRGER
- affinity for α2β1, in words (α2β1): intermediate or low affinity, which increased upon cell activation

Compound: GPOGPOGEGGKOGDQGVOGEAGAOGV [II-27]
- adhesion of active E318W α2 I domain, in words [7]: E317W but not E318W bound strongly
- C2C12-α11^+ cell adhesion, in words [2]: None of these cells showed any specific binding; also recorded: did not bind
- adhesion of active E317W α1 I domain, in words [8]: E317W but not E318W bound strongly
- Increase of PC12 cell binding upon substitution of Mg^2+ with Mn^2+ (PC12 cells (α1β1); real-time binding assay, Mn^2+ vs Mg^2+ (data not shown)): 65%
- PC12 cell adhesion, comparison of selected peptides (Fig. 7) (PC12 cells (α1β1); xCELLigence, 25,000 cells/well, mean cell index after 2 h, three experiments): bound most strongly to III-7 and then to II-27 and II-28
- overall α1β1 recognition / selectivity, in words [1]: new α1β1-binding activity
- parental C2C12 cell adhesion, in words [3]: None of these cells showed any specific binding
- Rugli cell adhesion without activation, in words (Rugli cells (α1β1); control Rugli cells): moderate ligand for α1β1
- C2C12-α2^+ cell adhesion, in words [4]: None of these cells showed any specific binding; also recorded: did not bind
- adhesion of wild-type α2 I domain, in words [5]: did not bind

Compound: GMOGER
- PC12 cell adhesion (cell index), in words (PC12 cells (α1β1); xCELLigence): Moderate binding
- affinity for the α2 I domain, in words (α2β1): high or moderate affinity motifs for the α2 I domain

Compound: GAOGER
- PC12 cell adhesion (cell index), in words (PC12 cells (α1β1); xCELLigence): Moderate binding
